Key:
[1] = biological target: Glutamate NMDA receptor; test: Binding affinity was tested on Phencyclidine binding assay.; format: protein-complex assay
Summary of the method: (§1)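 [3H]phencyclidine binding to rat hippocampus membranes, with (+)-N-allylnormetazocine (SKF 10,047) defining specific binding. […] Ki via Cheng–Prusoff with Bmax and Kd taken from saturation experiments.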

[2] = biological target: T1, 5-hydroxytryptamine receptor 1A (Rattus norvegicus, UniProt P19327); test: Binding affinity was tested on 5-hydroxytryptamine 1A receptor using radioligand [3H]5-HT binding assay.
T1 sequence (P19327 whole entry): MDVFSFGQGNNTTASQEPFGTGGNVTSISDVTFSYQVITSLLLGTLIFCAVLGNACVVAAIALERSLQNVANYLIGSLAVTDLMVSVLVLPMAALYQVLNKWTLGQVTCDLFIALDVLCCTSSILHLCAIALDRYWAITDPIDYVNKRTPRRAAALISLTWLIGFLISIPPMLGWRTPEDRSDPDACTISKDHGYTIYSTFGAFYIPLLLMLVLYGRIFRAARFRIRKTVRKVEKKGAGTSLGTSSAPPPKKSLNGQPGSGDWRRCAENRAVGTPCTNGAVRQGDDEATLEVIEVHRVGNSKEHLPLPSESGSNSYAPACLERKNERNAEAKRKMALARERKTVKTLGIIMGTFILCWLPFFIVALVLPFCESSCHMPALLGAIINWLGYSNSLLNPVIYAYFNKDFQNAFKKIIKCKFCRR
Summary of the method: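 Six to nine drug concentrations, triplicate samples, two to three independent experiments. IC50 converted to Ki by Cheng–Prusoff, with Kd and Bmax from saturation experiments.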

[3] = biological target: D(2) dopamine receptor (Rattus norvegicus) (UniProt P61169); test: (§2) Binding affinity was tested on Dopamine receptor D2 using radioligand [3H]spiroperidol; set-up: concentration or dose not given beside the values
Chain of D(2) dopamine receptor (Rattus norvegicus) (P61169 whole entry): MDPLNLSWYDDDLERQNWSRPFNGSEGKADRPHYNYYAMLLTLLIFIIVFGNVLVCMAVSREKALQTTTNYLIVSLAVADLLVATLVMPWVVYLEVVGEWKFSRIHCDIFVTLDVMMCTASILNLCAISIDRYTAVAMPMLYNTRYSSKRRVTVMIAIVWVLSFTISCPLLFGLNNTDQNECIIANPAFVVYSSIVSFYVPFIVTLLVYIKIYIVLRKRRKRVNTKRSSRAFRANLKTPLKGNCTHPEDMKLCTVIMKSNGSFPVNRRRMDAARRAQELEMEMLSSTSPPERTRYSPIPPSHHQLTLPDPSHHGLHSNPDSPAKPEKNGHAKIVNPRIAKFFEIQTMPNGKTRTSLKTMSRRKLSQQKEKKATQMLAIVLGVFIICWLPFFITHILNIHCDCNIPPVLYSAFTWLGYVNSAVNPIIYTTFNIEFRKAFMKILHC
Summary of the method: (§3)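 Rat striatal membranes labelled with [3H]spiroperidol; (+)-butaclamol defined specific binding. […] Ki by Cheng–Prusoff using Bmax and Kd from saturation experiments. Tested as hydrogen oxalate salts (some hydrochlorides); oxalate interference excluded at highest concentration.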

[4] = biological target: Serotonin 2 (5-HT2) receptor (Rattus norvegicus) (UniProt P30994+P08909+P14842); test: Percentage specific displacement of radioligand [3H]ketanserin from 5-hydroxytryptamine 2 receptor; format: protein assay; set-up: concentration or dose not given beside the values
Chain of Serotonin 2 (5-HT2) receptor (Rattus norvegicus) (P08909 whole entry, looked up): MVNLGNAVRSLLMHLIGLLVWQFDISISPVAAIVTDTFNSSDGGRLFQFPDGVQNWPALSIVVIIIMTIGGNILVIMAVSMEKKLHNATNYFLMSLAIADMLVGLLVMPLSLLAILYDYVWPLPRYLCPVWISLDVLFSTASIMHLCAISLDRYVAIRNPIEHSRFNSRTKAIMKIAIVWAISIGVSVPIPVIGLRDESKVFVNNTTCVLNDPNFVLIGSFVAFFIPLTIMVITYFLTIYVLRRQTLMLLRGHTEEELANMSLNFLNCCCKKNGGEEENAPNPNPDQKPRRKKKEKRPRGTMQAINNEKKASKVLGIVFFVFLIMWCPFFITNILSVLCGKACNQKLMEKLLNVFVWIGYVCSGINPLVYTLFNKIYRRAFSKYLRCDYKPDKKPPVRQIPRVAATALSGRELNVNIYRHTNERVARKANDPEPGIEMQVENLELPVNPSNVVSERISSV
Chain of Serotonin 2 (5-HT2) receptor (Rattus norvegicus) (P14842 whole entry, looked up): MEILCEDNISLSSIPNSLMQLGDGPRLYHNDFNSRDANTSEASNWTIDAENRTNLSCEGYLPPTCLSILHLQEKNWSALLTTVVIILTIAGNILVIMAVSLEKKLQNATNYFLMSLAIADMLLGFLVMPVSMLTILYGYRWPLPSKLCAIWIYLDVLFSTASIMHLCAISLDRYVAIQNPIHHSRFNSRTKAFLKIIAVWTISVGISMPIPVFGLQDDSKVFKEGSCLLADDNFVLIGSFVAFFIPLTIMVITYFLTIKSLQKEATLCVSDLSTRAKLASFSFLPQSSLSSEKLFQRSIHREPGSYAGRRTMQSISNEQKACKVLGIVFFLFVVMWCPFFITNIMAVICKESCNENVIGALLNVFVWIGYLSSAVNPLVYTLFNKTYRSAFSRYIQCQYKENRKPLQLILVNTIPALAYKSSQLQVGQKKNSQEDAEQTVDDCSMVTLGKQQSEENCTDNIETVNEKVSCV
Chain of Serotonin 2 (5-HT2) receptor (Rattus norvegicus) (P30994 whole entry, looked up): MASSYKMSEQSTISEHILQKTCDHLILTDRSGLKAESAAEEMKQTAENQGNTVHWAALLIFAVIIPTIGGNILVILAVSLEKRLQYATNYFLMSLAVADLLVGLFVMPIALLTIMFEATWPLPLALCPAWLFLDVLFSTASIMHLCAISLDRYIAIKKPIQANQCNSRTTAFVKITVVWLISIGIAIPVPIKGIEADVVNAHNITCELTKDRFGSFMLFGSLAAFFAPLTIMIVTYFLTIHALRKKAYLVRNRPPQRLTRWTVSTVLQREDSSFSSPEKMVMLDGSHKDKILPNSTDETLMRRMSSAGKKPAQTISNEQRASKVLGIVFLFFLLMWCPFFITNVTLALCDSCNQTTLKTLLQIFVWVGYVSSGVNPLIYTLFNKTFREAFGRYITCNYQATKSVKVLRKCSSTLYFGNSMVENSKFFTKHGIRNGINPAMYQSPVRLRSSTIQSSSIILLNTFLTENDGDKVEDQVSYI

[5] = biological target: Sigma-1 receptor (Rattus norvegicus); test: Binding affinity was tested on Sigma-1 receptor using radioligand [3H](+)-pentazocine binding assay.
[6] = Binding affinity of compound was tested on Phencyclidine binding assay.
[7] = biological target: T2, Glutamate NMDA receptor (Rattus norvegicus) (UniProt P35439+Q00959+Q00960+Q00961+Q62645+Q8VHN2+Q9R1M7); test: Percentage specific displacement of radioligand [3H]phencyclidine from Phencyclidine receptor; format: protein-complex assay
Summary of the method: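 Rat hippocampus membranes, [3H]phencyclidine radioligand; (+)-N-allylnormetazocine (SKF 10,047) defined specific binding. Percent specific displacement run in triplicate at a single stated compound concentration.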

[8] = biological target: D(2) dopamine receptor (Rattus norvegicus) (UniProt P61169); test: (§4) Binding affinity of compound towards Dopamine receptor D2 was determined in rat striatal homogenate using [3H]- spiperone as radioligand; summary of the method: as §3
[9] = biological target: T2, Glutamate NMDA receptor (Rattus norvegicus); test: Binding affinity of compound was tested on Phencyclidine binding assay.; format: protein-complex assay; summary of the method: as §1
[10] = biological target: T3, D(2) dopamine receptor (Rattus norvegicus, UniProt P61169); test: as §2
T3 sequence (P61169 whole entry): as the sequence (P61169 whole entry) above
Summary of the method: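 Ki by Cheng–Prusoff using Bmax and Kd from saturation experiments. Tested as hydrogen oxalate salts (some hydrochlorides); oxalate interference excluded at highest concentration.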

[11] = biological target: Serotonin 2 (5-HT2) receptor (Rattus norvegicus, UniProt P30994+P08909+P14842); test: Percentage specific displacement of radioligand [3H]-ketanserin from 5-hydroxytryptamine 2 receptor; format: protein assay
[12] = biological target: T3, D(2) dopamine receptor; test: as §4; summary of the method: as §3

Compound: CCCN(CCC)CCCCC1CCCc2ccccc21 (configuration not stated)
- Ki [1]: 9910 nM
- Ki [2]: 200 nM
- Displacement [3]: 31%
- Displacement [4]: 66%
- Ki [5]: 4.7 nM

Compound: c1ccc2c(c1)CCN(CCCCC1CCCc3ccccc31)C2 (configuration not stated)
- Ki [1]: > 92600 nM
- Ki [5]: 3.7 nM

Compound: C=CCN1CCC2c3cc(O)ccc3CC1C2C (configuration not stated)
- Ki [6]: 370 nM

Compound: c1ccc2c(c1)CCCC2CCCN1CCCCC1 (configuration not stated)
- Displacement [7]: 95%
- Ki [2]: > 1430 nM
- Displacement [8]: 0%
- Displacement [4]: 21%

Compound: CCCN(CCC)CCCCC1=CCCc2ccccc21
- Ki [1]: 2600 nM
- Ki [2]: 357 nM
- Displacement [3]: 40%
- Displacement [4]: 60%
- Ki [5]: 3.9 nM

Compound: C1=C(CCCCN2CCCCC2)c2ccccc2CC1
- Displacement [9]: 92%
- Ki [2]: > 1430 nM
- Displacement [3]: 0%
- Displacement [4]: 12%
- Ki [5]: 3.9 nM

Compound: CC1(C)CCCN(CCCC2CCCc3cscc32)C1 (configuration not stated)
- Ki [1]: 9.4 nM
- Ki [2]: > 1430 nM

Compound: c1cc2c(s1)CCCC2CCCN1CCCCC1 (configuration not stated)
- Ki [1]: > 92600 nM

Compound: c1ccc(CC2CCN(CCCCC3CCCc4ccccc43)CC2)cc1 (configuration not stated)
- Ki [1]: > 92600 nM
- Ki [2]: 285 nM
- Ki [5]: 30 nM

Compound: COc1cccc2c1CCCC2CCCN1CCCCC1 (configuration not stated)
- Ki [10]: > 1850 nM
- Ki [1]: 3240 nM
- Ki [2]: > 1430 nM
- Ki [11]: > 5520 nM

Compound: COc1cccc2c1CCCC2CCCN1CCC(Cc2ccccc2)CC1 (configuration not stated)
- Ki [1]: > 92600 nM
- Ki [12]: 1300 nM
- Ki [2]: < 0.14 nM

Compound: COc1cccc2c1CCCC2CCCN1CCCC(C)(C)C1 (configuration not stated)
- Ki [10]: > 10000 nM
- Ki [1]: 34.2 nM
- Ki [2]: 898 nM

Compound: COc1ccc2c(c1)C(CCCN1CCCCC1)CCC2 (configuration not stated)
- Ki [10]: > 1850 nM
- Displacement [7]: 88%
- Ki [2]: > 1430 nM
- Ki [5]: 63.2 nM
- Ki [11]: > 5520 nM

Compound: CCCN(CCC)CCCC1CCCc2ccccc21 (configuration not stated)
- Ki [1]: 48100 nM
- Ki [2]: 400 nM
- Displacement [3]: 0%
- Displacement [4]: 51%
- Ki [5]: 6.7 nM

Compound: c1ccc2c(c1)CCCC2CCCCN1CCCCC1 (configuration not stated)
- Ki [1]: 5560 nM
- Ki [2]: > 1430 nM
- Displacement [3]: 27%
- Displacement [4]: 64%
- Ki [5]: 4.7 nM

Compound: CC1(C)CCCN(CCCCC2CCCc3ccccc32)C1 (configuration not stated)
- Ki [10]: > 10000 nM
- Ki [1]: > 92600 nM
- Ki [2]: > 1430 nM
- Ki [5]: 0.8 nM
